Structures are written as SMILES.

Series [1] concerns the target T1, Tyrosinase (Agaricus bisporus) (UniProt O42713).
T1 sequence (whole entry): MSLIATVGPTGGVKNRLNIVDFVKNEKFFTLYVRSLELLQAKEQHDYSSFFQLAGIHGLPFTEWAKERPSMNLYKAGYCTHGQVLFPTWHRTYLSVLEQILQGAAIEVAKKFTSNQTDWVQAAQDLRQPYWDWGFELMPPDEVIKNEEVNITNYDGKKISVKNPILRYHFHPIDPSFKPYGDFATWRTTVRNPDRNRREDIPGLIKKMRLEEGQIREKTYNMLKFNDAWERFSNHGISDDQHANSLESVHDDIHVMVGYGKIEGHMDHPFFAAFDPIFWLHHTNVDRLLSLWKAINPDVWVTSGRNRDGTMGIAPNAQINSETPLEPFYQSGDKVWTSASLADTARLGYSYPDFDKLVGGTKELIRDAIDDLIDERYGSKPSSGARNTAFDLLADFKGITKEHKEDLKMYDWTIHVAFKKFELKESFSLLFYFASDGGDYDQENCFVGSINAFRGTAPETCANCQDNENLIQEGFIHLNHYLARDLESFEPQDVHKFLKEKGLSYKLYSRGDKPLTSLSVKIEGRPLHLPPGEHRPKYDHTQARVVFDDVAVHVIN
The series is described as follows: Non-competitive inhibition of mushroom tyrosinase using L-tyrosine as substrate by Lineweaver-Burk plots analysis. In short, it runs like this:
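Absorbance at 475 nm read at 30 °C in PBS with 5% DMSO. Global nonlinear Michaelis–Menten fitting over four inhibition models gave Vmax, Km, Kic and Kiu, with the model chosen by minimal χ2.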

For series [2], the target named is T2, Tyrosinase (Mus musculus) (UniProt P11344).
T2 sequence (whole entry): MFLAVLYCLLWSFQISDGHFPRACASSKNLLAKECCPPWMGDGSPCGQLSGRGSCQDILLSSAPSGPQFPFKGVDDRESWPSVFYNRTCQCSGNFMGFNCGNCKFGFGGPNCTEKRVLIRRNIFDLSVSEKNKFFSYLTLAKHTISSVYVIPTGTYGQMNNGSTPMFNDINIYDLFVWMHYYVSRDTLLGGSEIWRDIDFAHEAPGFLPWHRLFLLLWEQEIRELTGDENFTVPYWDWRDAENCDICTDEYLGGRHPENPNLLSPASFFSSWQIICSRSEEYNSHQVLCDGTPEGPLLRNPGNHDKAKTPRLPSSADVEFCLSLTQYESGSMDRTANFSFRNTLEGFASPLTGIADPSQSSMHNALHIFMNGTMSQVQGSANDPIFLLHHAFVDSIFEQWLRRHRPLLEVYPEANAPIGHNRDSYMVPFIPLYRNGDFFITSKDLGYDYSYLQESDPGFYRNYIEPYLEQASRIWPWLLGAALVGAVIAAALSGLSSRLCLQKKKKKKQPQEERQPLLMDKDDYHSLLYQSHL
Kind of series: Inhibition of tyrosinase in mouse B16F10 cells assessed as remaining melanin production at 10 uM relative to control. Particulars: B16-F10.

In series [3] the target is T2, Tyrosinase (Mus musculus). Kind of series: Inhibition of tyrosinase in mouse B16F10 cells assessed as remaining melanin production at 50 uM relative to control. The settings on record: B16-F10.
The target in series [4] is T1, Tyrosinase (Agaricus bisporus). Kind of series: Binding affinity to mushroom tyrosinase assessed as fluorescence quenching.
Series [5] deals with T2, Tyrosinase (Mus musculus). Kind of series: Inhibition of tyrosinase in mouse B16F10 cells assessed as remaining melanin production at 20 uM relative to control. The settings on record: B16-F10.
The nature of series [6]: Cytotoxicity against mouse B16F10 cells assessed as cell survival at 50 uM after 48 hrs by MTT assay. It counts as cell-based, B16-F10. Particulars: read-out: Survival. In general terms: Tetrazolium dyes change colour on reduction, which living cells bring about.
Series [7] deals with T3, Tyrosinase (Agaricus bisporus, UniProt O42713).
T3 sequence (O42713 whole entry): T1 sequence (whole entry)
The series is described as follows: Inhibition of mushroom tyrosinase using L-tyrosine as substrate.

The target in series [8] is T2, Tyrosinase (Mus musculus). The series is described as follows: Inhibition of tyrosinase in mouse B16F10 cell lysates using DOPA as substrate relative to control. The settings on record: B16-F10, concentration not given here. Further details: concentration or dose not given beside the values. It is filed as cell-free.
For series [9], the target named is T3, Tyrosinase. Kind of series: Competitive inhibition of mushroom tyrosinase using L-tyrosine as substrate by Lineweaver-Burk plots analysis. In short, it runs like this: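 Global nonlinear Michaelis–Menten fitting over four inhibition models gave Vmax, Km, Kic and Kiu, with the model chosen by minimal χ2.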

For the molecule `NC(=S)c1ccccn1`, the Kic in [1] was 2.7 µM. The residual activity (as a rule, the signal under treatment as a percentage of the control signal) was determined as 98% in series [2], 56% in [3] and 80% in series [5]. Besides, the KSV in [4] was 9 ×10³ /M. Besides, the viability at 48 h, 50 µM in series [6] stood at 105%. Also, the IC50 (as a rule, the concentration needed to halve the response being measured) in [7] is 14.4 µM. For the same molecule, the inhibition (commonly the relative decrease from the control value, in per cent) in [8] turned out to be 78%.

Consider `NC(=S)Nc1ccccc1` [PHENYLTHIOUREA], for which the values for the residual activity in series [2], in [3] and in [5] were 63%, 54% and 55%, respectively. In addition, the KSV in [4] came to 2.4 ×10³ /M. Besides, the viability at 48 h, 50 µM in [6] is 106%. Besides, in series [8], the inhibition was found to be 27%.

`CC(=S)Nc1ccccc1`: the residual activity in series [2] is 91%; in series [3], 57%; in series [5], 75%. The KSV in series [4] is 8.3 ×10³ /M. In series [9], the Ki (commonly a dissociation constant, usually derived from enzyme kinetics or from competition with a known ligand) stood at 1.2 µM. In [6], the viability at 48 h, 50 µM came out at 116%. The concentration for half-maximal inhibition (IC50) in series [7] came out at 4.1 µM. The inhibition in series [8] worked out at 42%.

Regarding `NC(=S)c1ccccc1`, in series [1], the Kic amounted to 0.7 µM. The residual activity in series [2] came out at 103%; in series [3] it was 63%; in series [5], 93%. In [4], the KSV was 9.2 ×10³ /M. For the same molecule, the viability at 48 h, 50 µM in [6] was 117%. The same molecule returned an IC50 in series [7] of 2.8 µM. In addition, the inhibition in series [8] was 72%.

For the molecule `CC(=O)Nc1ccccc1` [ACETANILIDE], the residual activity in series [2] is 105%; in series [3], 102%; in series [5] it was 103%. The KSV in series [4] stood at 1 ×10³ /M. Besides, in series [6], the viability at 48 h, 50 µM was 116%. The molecule further yielded a half-maximal inhibitory concentration (IC50) in series [7] above 1000 µM. Further, in series [8], the inhibition was 99%.

As for `NC(=S)c1ccncc1`, the Kic in [1] stood at 22.3 µM. The figures for the residual activity in series [2], in series [3] and in series [5] were 106%, 104% and 103%, respectively. In series [4], the KSV is 7.5 ×10³ /M. For the same molecule, the viability at 48 h, 50 µM in [6] came to 110%. In addition, the midpoint of inhibition in [7], the IC50, lay at 43.8 µM. For the same molecule, the inhibition in [8] stood at 93%.

As for `NNC(=O)c1ccncc1` [ISONIAZID], the figures for the residual activity in series [2], in [3] and in [5] were 104%, 102% and 100%, respectively. Also, in [4], the KSV is 1.7 ×10³ /M. Further, the viability at 48 h, 50 µM in [6] was 103%. Further, the IC50 in [7] was above 1000 µM. Besides, the inhibition in series [8] is 97%.

`NC(=S)c1cccnc1`: the Kic in [1] is 4.3 µM. In addition, the residual activity in series [2] was determined as 109%; in series [3] it was 106%; in [5] it was 104%. Besides, the KSV in series [4] came to 8.5 ×10³ /M. Moreover, the viability at 48 h, 50 µM in series [6] is 108%. In [7], inhibition was half-maximal at 7.5 µM (IC50). The molecule further registered an inhibition in [8] of 83%.

In the case of `CCCc1cc(C(N)=S)ccn1` [PROTIONAMIDE], the Kic in series [1] came out at 2.4 µM. The residual activity in series [2] was found to be 105%; in [3], 100%; in series [5], 103%. In addition, the KSV in [4] stood at 10.2 ×10³ /M. For the same molecule, the viability at 48 h, 50 µM in [6] was 121%. This molecule also registered an IC50 in series [7] of 4.5 µM. Besides, the inhibition in series [8] stood at 84%.

Consider `CCc1cc(C(N)=S)ccn1` [ETHIONAMIDE], for which, in series [1], the Kic amounted to 1.9 µM. Moreover, the residual activity is 107% in [2], 104% in [3] and 104% in series [5]. The KSV in [4] is 9.5 ×10³ /M. Moreover, the viability at 48 h, 50 µM in series [6] worked out at 106%. In addition, in [7], the IC50 is 4 µM. In series [8], this molecule registered an inhibition of 88%.

The record behind these values is ChEMBL document CHEMBL3739382 (Eur J Med Chem, 2015).
